Laboratory results published in the EternaBench riboswitch data.

Tested on: MS2 coat protein
Experiment: apparent Kd, MS2 coat protein; higher = weaker binding; RNA-MaP array; FMN 200 µM where present
In short: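 The apparent Kd comes from binding curves fitted cluster by cluster, filtered, and summarised as a median. Those curves followed SNAP-549-labelled MS2 coat protein from 0.7 or 1.5 nM, doubling to 3 µM, on Illumina sequencing-chip clusters where stalled E. coli RNA polymerase had transcribed the designs, without and then with constant ligand. The buffer was 100 mM Tris-HCl pH 7.5, 80 mM KCl, 4 mM MgCl2, BSA, DTT, yeast tRNA and Tween-20, and green signal was normalised to red-channel RNA signal and control-cluster median Fmax.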

[1] = designed as: OFF switch for flavin mononucleotide, no ligand
[2] = ligand present: flavin mononucleotide, designed as: OFF switch for flavin mononucleotide
[3] = designed as: ON switch for flavin mononucleotide, no ligand
[4] = ligand present: flavin mononucleotide, designed as: ON switch for flavin mononucleotide

GGAUAGGACAGAGGAUAUACGUGCUAGAGAUACUAGCAAAAUUUCCUCACAUGAGGAUCACCCAUGUAGAAGGCUGUCCUAGCG
apparent Kd [1]: 0.0157 µM | apparent Kd [2]: 0.376 µM

GGAUAGGACAGAGGAUAUACGUGCUAGAGAUACUAGCAAAAUUUCCUCACAUGAGGAUCACCCAUGUAGAAGGCUGUCCUAUCC
apparent Kd [1]: 0.0185 µM | apparent Kd [2]: 0.435 µM

GGAUAGGACAGAGGAUAUACGUGCUAGAGAUACUAGCUAAAUUUCCUCACAUGAGGAUCACCCAUGUAGAAGGCUGUCCUAUCG
apparent Kd [1]: 0.015 µM | apparent Kd [2]: 0.412 µM

GGAUAGGACAGAGGAUAUACGUGCUAGGGAUACUAGCAAAAUUUCCUCACAUGAGGAUCACCCAUGUAGAAGGCUGUCCUAUCG
apparent Kd [1]: 0.0161 µM | apparent Kd [2]: 0.416 µM

GGAUAGGACCGAGGAUAUACGUGCUAGAGAUACUAGCAAAAUUUCCUCACAUGAGGAUCACCCAUGUAGAAGGCUGUCCUAUCG
apparent Kd [1]: 0.00578 µM | apparent Kd [2]: 0.0125 µM

GGAUAUGUCGUCUACAUGAGGAUCACCCAUGUUGAUAAACAUGAGGAUAUUGAUAAGAAUUGUAUCGAGAAGGUAUGUAGGUCC
apparent Kd [3]: 0.106 µM | apparent Kd [4]: 0.0895 µM

GGAUCGAAUGUGAGGAUAUGCUGGUCCUUGGAUCAGCAGAAGGCACAUGAGGAUCACCCAUGUCCAAGCGGUCC
apparent Kd [1]: 0.211 µM | apparent Kd [2]: 0.559 µM

GGAUCGAGUGUGAGGAUAUACCACUGGAUACAGUGGUAGAAGGCACAUGAGGAUCACCCAUGUCUCUACGAUCC
apparent Kd [1]: 0.0161 µM | apparent Kd [2]: 0.0518 µM

GGAUGACAAAGUCAUCCAAUACGAACAUGAGGAUCACCCAUGUAGGAUAUGCAUCUCAAAGAGAUGCAGAAGGACAUGUGCCUU
apparent Kd [1]: 0.0369 µM | apparent Kd [2]: 0.272 µM

GGAUGACAAAGUCAUCCAUUACGAACAUGAGGAUCACCCAUGUAGGAUAUGCUACUCAAAGAGUAGCAGAAGGACAUGUGUCUU
apparent Kd [1]: 0.0312 µM | apparent Kd [2]: 0.149 µM

GGAUGACAAAGUCAUCCUCAACGGACAUGAGGAUCACCCAUGUAGGAUAUGCUACUCAAAGAGUAGCAGAAGGACAUGUGUCUU
apparent Kd [1]: 0.0373 µM | apparent Kd [2]: 0.241 µM

GGAUGCAAGGAGAAGGGCUACUGGUUGAAACCUGCGGCCUCUGGAACAUGAGGAUCACCCAUGUAGCAGGAUAUCCUUACGUGA
apparent Kd [1]: 0.233 µM | apparent Kd [2]: 0.0328 µM

GGAUGUCAAAGACAUCCAAUACGAACAUGAGGAUCACCCAUGUAGGAUAUGCUACUCAAAGAGUAGCAGAAGGACAUGUGUCUU
apparent Kd [1]: 0.0306 µM | apparent Kd [2]: 0.164 µM

GGAUUACAUGAGGAUCACCCAUGUGAGGAUAUCGAUGUCCUCAGUAGAGUGCGGGACUCGAGAAGGCACUUGGA
apparent Kd [1]: 0.0701 µM | apparent Kd [2]: 0.0959 µM

GGCACACAUGAGGAUCACCCAUGUGAGGAUAUGUUAGUUUCGGCCAAAGCCGAAAUUAACAGAAGGCACAUGCC
apparent Kd [1]: 0.0149 µM | apparent Kd [2]: 0.0264 µM

GGCACCAUCACAGGAUAUGCUUUCCUUUGGGAAGCAGAAGGGUGUAACAUGAGGAUCACCCAUGUGGUGCCAGGGCGUGAGCCC
apparent Kd [3]: 0.164 µM | apparent Kd [4]: 0.014 µM

GGCACCAUCACAGGAUAUGCUUUCUUUUGGGAAGCAGAAGGGUGUAACAUGAGGAUCACCCAUGUGGUGCCAGGGCGUGAGCCC
apparent Kd [3]: 0.175 µM | apparent Kd [4]: 0.014 µM

GGCCUGCAGCUAGGAUAUGGGCGAUCACAUGAGGAUCACCCAUGUCAACAUCAAAACAAGAUUAACCAGAAGGAGCCGCGAGUU
apparent Kd [3]: 0.0265 µM | apparent Kd [4]: 0.211 µM

GGCGCAUUUGUGGCGUAUAGGUCGAAGGAUAUCACGUGCCGCCUAGUACAUGAGGAUCACCCAUGUGAGAAGGUCGAACUUAAC
apparent Kd [1]: 0.0193 µM | apparent Kd [2]: 0.0835 µM

GGCUACGUUUCGUAGCAGCUAGGUGAGGAUAUUCAAUUUUUCACAUGAGGAUCACCCAUGUAUGUGAAGAAGGCGCCUAGAAAA
apparent Kd [3]: 0.0117 µM | apparent Kd [4]: 0.00483 µM

GGCUCUGCUCGAGGAUAUAGCUGCAUGUAGUGUCCUGAGGCACAUGAGGAUCACCCAUGUGUAGGCUAGAAGGCGACAGAGGCG
apparent Kd [1]: 0.188 µM | apparent Kd [2]: 0.276 µM

GGCUUAAACACAGGAUAUGGCCUCAGAGUAAGGCCAGAAGGGUGAAGUUCUCAUACAUGAGGAUCACCCAUGUCAAGGAGGCUA
apparent Kd [3]: 0.521 µM | apparent Kd [4]: 0.204 µM

GGCUUCUUCACAGGAUAUGGUUUUUUAAGUAUACAUGAGGAUCACCCAUGUCCAGAAGGGUGAGGGUUCGGCGUGCGGUGUCGG
apparent Kd [3]: 0.384 µM | apparent Kd [4]: 0.0427 µM

GGCUUGCAGCUAGGAUAUGGGCGAUCACAUGAGGAUCACCCAUGUCAACAUCAAAACAAGAUUAACCAGAAGGAGCCGCGGGUU
apparent Kd [3]: 0.0506 µM | apparent Kd [4]: 0.153 µM

GGGAAGUUAGGAUAUGCUGCUCGUCACUUGCGUGAUGAGUAGCAGAAGGGACAUGAGGAUCACCCAUGUAAAGA
apparent Kd [1]: 0.0416 µM | apparent Kd [2]: 0.0262 µM

GGGAGUCUACAUGAGGAUCACCCAUGUGGUCCAGCAGGAACACAGGAUAUCCAAUGAGAUUCUCGGGAGAAGGGUGAAUGCUUA
apparent Kd [3]: 0.107 µM | apparent Kd [4]: 0.174 µM

GGGCCAUAGUAGAAGGGAUAUACGAAAGGUAUAUCAGGAUAUACAUGAGGAUCACCCAUGUUCUAACAGUGAUAGUCCUCCCUA
apparent Kd [1]: 0.0224 µM | apparent Kd [2]: 0.0698 µM

GGGCCCGGAGGAUAUACAAUGGGCCCGGGAAAUUGGGCCCUACAUGAGGAUCACCCAUGUAGAAGGUUGGGCCC
apparent Kd [1]: 0.0128 µM | apparent Kd [2]: 0.0136 µM

GGGCCCGGAGGAUAUACAUGAGGAUCACCCAUGUACCCGGGCCCUAUUGGGUUUGGGUGUAGAAGGCCGGGCCC
apparent Kd [1]: 0.015 µM | apparent Kd [2]: 0.0153 µM

GGGCCCGGAGGAUAUACAUGAGGAUCACCCAUGUAGGGCUCGGGUAUUUCUGGGUCUUGUAGAAGGCCGGGCCC
apparent Kd [1]: 0.016 µM | apparent Kd [2]: 0.0228 µM

GGGCCGCUACGCCGGCUCCACGCACAGGAUAUGCAGUUACAUGAGGAUCACCCAUGUGGCCAUGUGCAGAAGGGUGAUUCGCGA
apparent Kd [3]: 0.0787 µM | apparent Kd [4]: 0.0461 µM

GGGCCGGUGGAGAAGGAGCUCACGUAACGUAGGCUAGGAUAUCCACAUGAGGAUCACCCAUGUGGGAAUAUCUGAUUUUCACAG
apparent Kd [1]: 0.00401 µM | apparent Kd [2]: 0.00488 µM

GGGCCGUAGUAGAAGGGAUAUACGUUAGGUAUAUCAGGAUAUACAUGAGGAUCACCCAUGUUCUAACAGUGAUAGUCCUCCCUA
apparent Kd [1]: 0.0198 µM | apparent Kd [2]: 0.0554 µM

GGGCGUGAAGGAUAUACAUGAGGAUCACCCAUGUGGGAGGAGAAUGGUGAGGAGGCUGGUAGAAGGUCAGGAGG
apparent Kd [1]: 0.0479 µM | apparent Kd [2]: 0.0458 µM

GGGCUGUCAGGAUAUCCCGGGCCCGGGUAAAUUUGGGCCCGGGAGAAGGGACAUGAGGAUCACCCAUGUGGCCC
apparent Kd [1]: 0.0392 µM | apparent Kd [2]: 0.0405 µM

GGGCUUUGGGAGAAGGUACAUUAAAUUAGUUUAACAUGAGGAUCACCCAUGUAAGGAUAUCCCAUCUUGUAUUAUGGUACAGCC
apparent Kd [1]: 0.0128 µM | apparent Kd [2]: 0.0128 µM

GGGUACAUCAGAGGAUAUCAUGUAAAUACAUGAGGAUCACCCAUGUCGAUGGAGACAUCGGAGAUUGAGAAGGCCGAUGUACCG
apparent Kd [3]: 0.292 µM | apparent Kd [4]: 0.0134 µM

GGGUACAUCGGAGGAUAUCACGUAAAUACAUGAGGAUCACCCAUGUCGAUGGAGACAUCGGAGAUUGAGAAGGCCGAUGUACCG
apparent Kd [3]: 0.0076 µM | apparent Kd [4]: 0.00533 µM

GGGUACAUCGGAGGAUAUCAUGUAAAUACAUGAGGAUCACCCAUGUCGAUGGAGACAACGGAGAUUGAGAAGGCCGAUGUACCG
apparent Kd [3]: 0.952 µM | apparent Kd [4]: 0.108 µM

GGGUACAUCGGAGGAUAUCAUGUAAAUACAUGAGGAUCACCCAUGUCGAUGGAGACAUCGGAGACUGAGAAGGCCGAUGUACCG
apparent Kd [3]: 0.0418 µM | apparent Kd [4]: 0.00718 µM

GGGUACAUCGGAGGAUAUCAUGUAAAUACAUGAGGAUCACCCAUGUCGAUGGAGACAUCGGAGAGUGAGAAGGCCGAUGUACCG
apparent Kd [3]: 0.257 µM | apparent Kd [4]: 0.0134 µM

GGGUACAUCGGAGGAUAUCAUGUAAAUACAUGAGGAUCACCCAUGUCGAUGGAGACAUCGGAGAUUGAGAAGGCCGAGGUACCG
apparent Kd [3]: 0.191 µM | apparent Kd [4]: 0.00991 µM

GGGUACAUCGGAGGAUAUCAUGUAAAUACAUGAGGAUCACCCAUGUCGAUGGAGACAUCGGAGAUUGAGAAGGCCGGUGUACCG
apparent Kd [3]: 0.165 µM | apparent Kd [4]: 0.0099 µM

GGGUACAUCGGAGGAUAUCAUGUAAAUACAUGAGGAUCACCCAUGUCGAUGGAGACAUCGGAGAUUGAGAAGGCGGAUGUACCG
apparent Kd [3]: 0.309 µM | apparent Kd [4]: 0.0231 µM

GGGUACAUCGGAGGAUAUCAUGUAUAUACAUGAGGAUCACCCAUGUCGAUGGAGACAUCGGAGAUUGAGAAGGCCGAUGUACCG
apparent Kd [3]: 0.826 µM | apparent Kd [4]: 0.0315 µM

GGGUACAUCGGAGGAUAUCAUUUAAAUACAUGAGGAUCACCCAUGUCGAUGGAGACAUCGGAGAUUGAGAAGGCCGAUGUACCG
apparent Kd [3]: 0.0079 µM | apparent Kd [4]: 0.00557 µM

GGGUACAUGGGAGGAUAUCAUGUAAAUACAUGAGGAUCACCCAUGUCGAUGGAGACAUCGGAGAUUGAGAAGGCCGAUGUACCG
apparent Kd [3]: 0.0211 µM | apparent Kd [4]: 0.0377 µM

GGGUAGUGAGGAUAUCGUUGUUAGGAGGAGUAGGUAGGAGGCGAGAAGGCACAUGAGGAUCACCCAUGUAUGAA
apparent Kd [1]: 0.0267 µM | apparent Kd [2]: 0.029 µM

GGGUGACAUGAGGAUCACCCAUGUCAGGAUAUGAUACUAUGUACUUCGGUACAUAGUAUCAGAAGGGACAUCCC
apparent Kd [1]: 0.0484 µM | apparent Kd [2]: 0.158 µM

GGGUGACAUGAGGAUCACCCAUGUCAGGAUAUGCUUGAGCUUGAGAAAUCGAGUUCGAGUAGAAGGGACUGCCC
apparent Kd [1]: 0.0473 µM | apparent Kd [2]: 0.0723 µM

GGGUGGCGUAGAGGAUAUAUGGUACAUGAGGAUCACCCAUGUACAUAUGAUGUUCAUGUUUAUGUAUAGAAGGCUACGUCGCUA
apparent Kd [3]: 0.0101 µM | apparent Kd [4]: 0.00976 µM

GGGUUGGGAGGAUAUCCAAUAUAUGACAUGAGGAUCACCCAUGUUUCCACUCGUACCUCCGGAGAAGGCCCUUCCC
apparent Kd [1]: 0.0193 µM | apparent Kd [2]: 0.02 µM

GGUACCAUCACAGGAUAUGCUAUGGUUUCCGUAGCAGAAGGGUGAUAACAUGAGGAUCACCCAUGUGGUACCGGGCGUGAGCCC
apparent Kd [3]: 0.741 µM | apparent Kd [4]: 0.201 µM

GGUACCAUCACAGGAUAUGCUUUCCUUUGGGAAGCAGAAGGGUGUAACAUGAGGAUCACCCAUGUGGUGCCAGGGCGCGAGCCC
apparent Kd [3]: 0.182 µM | apparent Kd [4]: 0.0168 µM

GGUACUCAAAGAGUACCAAUACGAACAUGAGGAUCACCCAUGUAGGAUAUGAAAACGCCGGAGUAUCAGAAGGACAUGUGCCUA
apparent Kd [1]: 0.0126 µM | apparent Kd [2]: 0.0213 µM
